# Shown are actives, neighbours in structure and some others; about 2.5% of the full set was active somewhere.
# SR-BI DiI-HDL act – activators of SR-BI mediated HDL lipid uptake | CHO ldlA[mSR-BI] cells, DiI-HDL uptake fluorescence, 3 h; 100 = double the neutral-control signal | activation, % at 12.5 µM | 0.096% of 320,000 active | AID 504775;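 active = mean replicate activation of at least 60% and every replicate at or above 60%; inconclusive = mean or all-replicate condition met, but not both; inactive = mean below 60% and not all replicates reaching 60%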;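 also: 0% = median plate neutral-control signal and 100% = twice that signal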
#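 system = CHO ldlA[mSR-BI] cells, LDL receptor-null, SR-BI overexpressing | medium = Ham's F12 with 0.5% BSA, HEPES 25 mM, pH 7.4 | probe or stimulus = DiI-HDL 10 µg/mL | compound dosing = single-point compound dose | incubation = compound exposure 3 h, 37 °C | technique = DiI fluorescence, bottom read | read-out = cell-associated DiI fluorescence as measure of HDL uptake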
# NSD2 inh – blocks human histone methyltransferase NSD2 | O96028 | NSD2 peptide methylation, AlphaScreen, 120 min | inhibition, % at 12.5 µM | 0.54% of 310,000 active
# dFosB act – enhances mouse delta FosB homodimer DNA binding; purified delta FosB, TAMRA-CDK5 oligo fluorescence polarization; percent of positive-control signal above neutral wells; activation, % at 25 µM; 0.99% of 340,000 active; AID 493131;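 active = mean activation above about 17%, with every replicate also reaching it, limit read from the data, passing the limit was not always enough; inconclusive = only one of the two conditions met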
# DYRK1A inh – blocks rat Dyrk1A kinase activity; Q63470; ADP-Glo luminescence, NFATc1 peptide; inhibition, % at 12.5 µM; 0.43% of 310,000 active;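 also: plate controls were vehicle with enzyme for no effect and no enzyme for full effect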
# SR-BI HDL uptake – mouse SR-BI HDL lipid transfer inhibition. Q61009. ldlA[mSR-BI] CHO cells, DiI-HDL uptake fluorescence, 3 h. inhibition, % at 12.5 µM. 0.96% of 320,000 active;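 active = mean replicate inhibition of at least 70% and a set share of replicates each scoring 70 or more; inconclusive = meets just one of the two criteria; inactive = fails both criteria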;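 also: 0% = median of neutral control wells and 100% = median of positive control wells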
# CDK5 inh – inhibitors of human CDK5/p35 kinase. Q00535+Q15078. Recombinant CDK5/p35, ADP-Glo luminescence, 60 min. inhibition, % at 10 µM. 0.01% of 330,000 active;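 active = highest replicate inhibition of at least 50% and at least 75% of replicates reaching 50%; inconclusive = only one of the two criteria met; inactive = both criteria failed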;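 also: plate controls were DMSO neutral control for no effect and GW8510 at 10 µM for full effect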
# Target sequence (Q00535 whole entry, looked up): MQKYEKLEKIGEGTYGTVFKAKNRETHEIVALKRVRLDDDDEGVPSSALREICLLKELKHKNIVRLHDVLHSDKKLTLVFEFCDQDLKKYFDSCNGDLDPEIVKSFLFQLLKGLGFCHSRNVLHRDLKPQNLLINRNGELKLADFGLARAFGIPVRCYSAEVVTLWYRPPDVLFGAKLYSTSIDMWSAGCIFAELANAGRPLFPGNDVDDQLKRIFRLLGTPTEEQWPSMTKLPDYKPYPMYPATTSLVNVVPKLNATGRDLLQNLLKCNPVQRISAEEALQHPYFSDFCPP
# Target sequence (Q15078 whole entry, looked up): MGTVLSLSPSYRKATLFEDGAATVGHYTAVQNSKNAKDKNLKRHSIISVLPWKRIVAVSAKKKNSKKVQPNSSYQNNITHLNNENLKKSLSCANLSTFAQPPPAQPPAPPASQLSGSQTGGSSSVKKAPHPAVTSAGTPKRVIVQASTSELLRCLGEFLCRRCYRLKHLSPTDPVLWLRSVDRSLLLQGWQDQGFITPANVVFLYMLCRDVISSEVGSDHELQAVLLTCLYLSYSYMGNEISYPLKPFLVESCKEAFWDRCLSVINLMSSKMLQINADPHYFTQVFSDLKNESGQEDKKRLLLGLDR
# An asterisk follows results filed as active; ? = inconclusive; nt = no result given. Rule as the data show it, unless noted: active = inhibition above about 50%; inactive = the rest.
SMILES,SR-BI DiI-HDL act,NSD2 inh,dFosB act,DYRK1A inh,SR-BI HDL uptake,CDK5 inh
COc1ccc(N=C2S/C(=C\c3ccc(Cl)c([N+](=O)[O-])c3)C(=O)N2CCN(C)C)cc1,3,1,23*,-6,-3,1
CCOC(=O)CCc1ccc(NC(=O)/C=C/c2ccc([N+](=O)[O-])o2)cc1,-74,1,-22,2,74*,-1
Cc1cc2oc(C(=O)Nc3ccc(S(=O)(=O)Nc4ncccn4)cc3)cc(=O)c2cc1Cl,12,-7,-5,3,-12,2
CN1C(=O)N(C)c2cccc3cccc1c23,-26,0,1,5,26,0
CCC1(CC)NC(=O)N(CC(=O)OCC(=O)Nc2sccc2C#N)C1=O,7,2,2,-4,-7,2
CCN(CC(=O)Nc1ccc(OC)cc1)C(=O)c1ccc(N2C(=O)CCC2=O)cc1,6,0,-3,0,-6,1
O=C(CN(c1cccc(Cl)c1)S(=O)(=O)c1ccc(Cl)cc1)NCc1ccccn1,-83,-2,-11,2,83*,0
O=C(Nc1ccc(Cl)cc1)[C@@H]1[C@@H]2C(=O)N(c3cccc(F)c3)C(=O)[C@@H]2[C@H]2C=CC=NN21,-16,1,-19,1,16,0
O=C(Nc1cccc(Cl)c1Cl)c1ccccc1OCC(=O)N1CCOCC1,-17,-1,-17,-9,17,0
COc1cc(/C=N\NC(=O)c2ccc(C)nc2)ccc1OC(=O)c1ccco1,-12,1,-14,1,12,-2
COc1cc(OC)cc(-c2sc3ccc(OC)cc3c2C#CCCO)c1,-76,nt,-6,8,76*,2
CCOc1cccc(/C=N/NC(=S)Nc2cc(S(=O)(=O)N3CCOCC3)ccc2N2CCOCC2)c1O,-94,0,-2,0,94*,1
COc1cc(OC)nc(C(NC(=O)C2CCN(Cc3ccc(Oc4ccccc4)cc3)CC2)c2ccccc2C)n1 (centres undefined),nt,4,nt,nt,nt,nt
CCCN(CC1CC1)C(=O)CNc1nnnn1-c1ccccc1,nt,-4,nt,nt,nt,nt
O=c1cc2oc3cc(O)c(O)cc3c(-c3ccccc3O)c-2cc1O,-27,nt,-112,-3,27,1
CCOc1ccc(NC(=O)C(=O)NCCN2CCN(C(=O)c3ccc(C)cc3)CC2)cc1,nt,2,1,-8,nt,0
CCOc1ccccc1C=NNC(=O)CCCCC(=O)NN=Cc1ccccc1OCC,-81,-2,1,-6,81*,1
O=C(Nc1ccc(-c2csc(Nc3ccc(Cl)cc3)n2)cc1)c1cc([N+](=O)[O-])cc(C(F)(F)F)c1,-106,nt,-2,1,106*,1
COc1ccc(C(=O)N/N=C(\C)CC(=O)Nc2ccc(N(C)C)cc2)c(OC)c1,-49,1,-10,0,49,0
O=C1CSC(c2ccccc2O)N1Cc1ccccc1 (centres undefined),2,-3,-6,-4,-2,-1
O=C(CN(c1ccc(F)cc1)S(=O)(=O)c1ccccc1)NC1CCCCCC1,1,-1,-5,-1,-1,2
CCN1c2ccccc2N(C)C1(C)c1ccccc1 (centres undefined),-4,63*,-55,8,4,1
O=C(CSc1nnc(COc2ccccc2)n1-c1ccc(Cl)cc1)Nc1ccc(OCc2ccccc2)cc1,nt,0,nt,nt,nt,nt
COc1cc(C2NC(C(=O)O)Cc3c2[nH]c2ccccc32)cc(OC)c1OC (centres undefined),-2,0,2,1,2,1
COc1ccc(N=Nc2c(C)[nH]c3ccccc23)cc1,-88,10,-10,-2,88*,0
SMILES,SR-BI DiI-HDL act,NSD2 inh,dFosB act,DYRK1A inh,SR-BI HDL uptake,CDK5 inh
CN(C)c1ccc(/C=N/NC(=O)C(=O)/C=C2\NC3(CCCC3)Cc3ccccc32)cc1,-94,3,-8,3,94*,1
CC(C)(C)NC(=O)C(=O)NNC(=O)C12CC3CC(CC(C3)C1)C2,111*,-2,3,1,-111,-1
COc1ccc(SCCN2CC[C@@H](C(C)(C)C)CCC2=O)cc1,14,nt,-5,1,-14,-1
COc1cc(-c2cc(-c3ccc(O)cc3)nc(N)c2C#N)ccc1O,-84,-10,-2,16,84*,4
COc1cc(NC(=O)c2ccc(Br)o2)ccc1NC(=O)c1ccccc1Cl,-83,1,-6,-9,83*,-3
Cc1ccc(-n2nnnc2SCC(=O)Nc2ccc3c(c2)OCCO3)cc1C,-3,-3,-2,5,3,0
CCNC(=S)NNC(=O)c1cnccn1,nt,0,nt,nt,nt,nt
Cc1nc(NC(=O)/C=C/c2ccccc2)sc1C(=O)Nc1ccccc1,-76,nt,-10,6,76*,-1
COc1ccc(C(=O)N/C(=C/c2cccs2)C(=O)NN)cc1OC,-75,0,-3,-2,75*,-1
CCC(CC)C(=O)Nc1cc(C(=O)OC)ccc1C(=O)OC,67*,-5,-10,3,-67,-1
Cc1ccc(-c2nc(N/N=C/c3ccccc3[N+](=O)[O-])c3ccccc3n2)cc1,-87,-1,0,-10,87*,0
COc1ccc(NC(=O)c2ccc(N3C(=O)C4CC=C(C)CC4C3=O)cc2)c(OC)c1 (centres undefined),-52,1,0,2,52,0
COc1ccccc1C(=O)NNC(=O)c1cc2ccccc2cc1O,nt,-6,nt,nt,nt,nt
O=C(c1cnn2c(C(F)F)cc(-c3ccccc3)nc12)N1CCN(Cc2ccc3c(c2)OCO3)CC1,nt,nt,-11,8,78*,0
COc1cc(/C=C/c2nnc3c4ccccc4ncn23)cc(OC)c1OC,-35,-1,27*,15,35,2
COc1ccccc1CCC(=O)Nc1ccc2c(c1)CN(Cc1ccc(C)o1)CC2,-81,1,-12,1,81*,-1
O=C(NCC1COc2ccccc2O1)c1ccc(NC(=O)C(Cl)Cl)cc1 (centres undefined),nt,8,nt,nt,nt,nt
COc1ccc(/C=C(\C#N)c2nc3ccc(C)cc3[nH]2)cc1Oc1ccc(C(F)(F)F)cc1[N+](=O)[O-],-67,-1,-9,0,67,0
Cc1ccc(NC(=O)c2ccc(NCCN)c([N+](=O)[O-])c2)cc1Cl,-35,18,39*,-5,35,1
COc1cc(/C=N/n2c(-c3ccc4c(c3)NC(=O)CO4)csc2=Nc2cccc(C)c2)ccc1O,-83,0,-13,-5,83*,-2
CCOC(=O)c1c(C)n(-c2ccc(C)cc2)c2ccc(OCC(O)CNCC3CCCO3)cc12 (centres undefined),-17,nt,30*,3,17,-1
CSc1nc(N)nc2c1ncn2CC(=O)NCc1ccc2c(c1)OCO2,13,nt,20*,1,-13,2
COc1ccc(C(=O)N/N=C/c2c(C)nn(-c3ccccc3)c2OC)cc1,-71,0,-5,0,71*,0
O=C(Cc1cccs1)Nc1ccccc1F,8,18,-4,-2,-8,1

# Bioassay records: PubChem BioAssay, Broad Institute
